Bioassay records: PubChem, several laboratories
SENP1 FRET inh = blocks the human SENP1 SUMO protease catalytic domain. Q9P0U3. recombinant SENP1 catalytic domain, CyPet-SUMO1-YPet FRET cleavage. inhibition, % at 10 µM. actives 0.21% (n = 360,000);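 active = inhibition at least 30% at 10 µM, raw YFP signal under a set limit, fluorescence ratio 0.5 to 1.5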
Target sequence (Q9P0U3 419-644 limits assumed): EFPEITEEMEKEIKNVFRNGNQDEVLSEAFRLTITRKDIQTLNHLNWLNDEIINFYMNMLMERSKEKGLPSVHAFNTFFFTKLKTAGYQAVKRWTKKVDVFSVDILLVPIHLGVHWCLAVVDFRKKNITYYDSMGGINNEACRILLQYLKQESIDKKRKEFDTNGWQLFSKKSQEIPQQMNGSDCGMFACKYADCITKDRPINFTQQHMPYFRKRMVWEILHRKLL
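material = recombinant human SENP1 catalytic domain, His6-tagged | quantity = 20 pM enzyme | reagent = 25 nM SUMO1 FRET substrate | compound dosing = 10 µM single point, 0.5% DMSO | timing = 50 min enzyme reaction, room temperature, light-protected | detection = FRET, CFP and YFP emission | control set = no-enzyme low, enzyme-DMSO high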
ATG4B inh = blocks human ATG4B protease cleavage of LC3 substrate; AID 504462; ATG4B cleavage of LC3-PLA2, NBD-HPC fluorescence, 1 h; inhibition, % at 8.33 µM; Q9Y4P1; actives 0.51% (n = 340,000); in the data active = inhibition above about 40%
GRIN3A LBD mod = NR3A (human) ligand-binding domain modulation; AID 1259313; actives 2.5% (n = 340,000); NR3A LBD differential scanning fluorimetry, Tm shift; 0% = protein alone, 100% = glycine-bound protein; Tm shift relative to glycine control, % at 25 µM;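 active = melting temperature shift of at least 10% of the positive control shift, at one fixed dose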
UCH37 DUB inh = inhibitors of human deubiquitinating enzyme UCH37 | Q9Y5K5 | purified proteasome/UCH37, Ub-AMC cleavage fluorescence | inhibition, % (test concentration not listed) | actives 0.33% (n = 330,000) | AID 588478;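 active = mean inhibition over replicate wells above about 20%, limit read from the data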
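Material: Human UCH37 enzyme supplied as purified proteasome complex | Schedule: 30 min compound-proteasome preincubation then 25 min substrate reaction, room temperature | Detection: AMC fluorescence from Ub-AMC cleavage, excitation 355 nm, emission 460 nm | Benchmarks: Wells without proteasome as full block, compound-free enzyme plus substrate as uninhibited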
NadD inh = NadD (S. aureus) enzyme inhibition. inhibition, % at 20 µM. purified NadD enzyme, colorimetric absorbance read-out. actives 0.78% (n = 360,000); in the data active = inhibition above about 26%
Numbers stand for hits; – = inactive; · = not tested or not shown. This is a sample that favours compounds with a hit; in the whole collection about 3.6% have one here.

SMILES | SENP1 FRET inh | ATG4B inh | GRIN3A LBD mod | UCH37 DUB inh | NadD inh
CN1CCN(Cn2cc(/C=C/C(=O)c3ccccc3)c3ccccc32)CC1 | – | – | 26 | · | –
Cc1ccccc1Nc1c(-c2cccnc2)nc2ccccn12 | – | – | – | – | –
COc1ccc(Nc2cc(Nc3ccc(OC)cc3)ncn2)cc1 | – | – | 16 | – | –
Cc1ccc(Cn2c(C(CO)Nc3nc(-c4ccc(F)cc4)cs3)nc3ccccc32)cc1 (stereo not given) | – | – | 19 | – | –
OCc1cn(-c2ccccc2)nc1-c1ccc(-c2nn(-c3ccccc3)cc2CO)cc1 | – | – | 24 | – | –
Cc1ccc(C=NNC(=O)c2sccc2OCc2ccc(F)cc2)cc1 | · | · | · | – | ·
CC(=NNc1nc(N2CCOCC2)nc(N2CCOCC2)n1)c1cccs1 | · | · | · | – | ·
CC(C)Oc1ccccc1-c1cc(C(=O)NN=Cc2cccnc2)c2ccccc2n1 | · | · | · | – | ·
CCOc1ccc(NC(=O)CCc2c(C)nn(-c3ccc(N4CCCCC4)nn3)c2C)cc1 | – | – | 14 | – | –
COc1ccc(C2(C(=O)O)CCCC2)cc1 | – | – | 11 | – | –
Cc1ccc(C(=O)Nc2ccc(OCc3ccccc3)cc2)cc1[N+](=O)[O-] | – | – | 28 | – | –
O=c1c2ccccc2nc(-c2ccccc2)n1N=Cc1ccc([N+](=O)[O-])cc1 | · | · | · | – | ·
S=c1[nH]nc(COc2ccccc2)n1N=Cc1c(Cl)cccc1Cl | · | · | · | – | ·
O=C(/C=C/c1ccco1)N1CCN(c2ncccn2)CC1 | – | – | – | – | –
COc1ccc(C)cc1NS(=O)(=O)c1ccc2c(c1)n(C)c(=O)n2C | – | – | – | – | –
CC(=NN1CCN(Cc2ccccc2)CC1)c1ccco1 | · | · | · | – | ·
Cc1nc(N2CCN(C)CC2)c2c3c(sc2n1)CCCC3 | – | – | – | – | –
Cc1nc(NN=Cc2ccc(O)cc2)c2cnn(-c3ccccc3)c2n1 | · | · | · | – | ·
O=C(CNC(=O)Cc1ccccc1)N=Nc1c(O)[nH]c2ccccc12 | – | – | – | – | –
Cc1c(C=O)c(Cl)n(C)c(=O)c1C#N | – | – | – | 21.3 | –
Cc1nnc(NC(=O)Nc2cccc(Cl)c2)s1 | – | – | – | – | –
CCOc1cc(C=NNc2ccc([N+](=O)[O-])cc2)ccc1OCC(=O)Nc1ccc(C)c(C)c1 | · | · | · | – | ·
Cc1noc(C)c1COc1ccc(C(=O)OCC(=O)c2ccc3c(c2)OCCO3)cc1 | – | – | 11 | – | –
CC(C)(C)C1CCc2c(C(=O)NN=Cc3cccs3)csc2C1 (stereo not given) | · | · | · | – | ·
Cc1ccc(/C=N/N2C(=S)SC(C)(C)C2N(O)C(=O)Nc2ccc([N+](=O)[O-])cc2)cc1 (stereo not given) | – | – | 12 | · | –
SMILES | SENP1 FRET inh | ATG4B inh | GRIN3A LBD mod | UCH37 DUB inh | NadD inh
Cc1cccc(NC(=O)CSc2nnc(CNC(=O)c3ccco3)n2C)c1C | – | – | – | – | –
COc1ccc(C(=O)N/N=C/c2c[nH]c3ccccc23)cc1 | – | – | 36.6 | · | –
Cc1ccnc(NC(=O)CCC(=O)N(CC(=O)NCC2CCCO2)Cc2ccc(F)cc2)c1 (stereo not given) | – | – | 10.8 | – | –
CCOc1ccc(NC(=O)c2cc3ccccc3cc2OC)cc1 | – | – | 32.0 | – | –
O=C(Cn1c2c(sc1=O)C1c3ccccc3OCC1CS2)Nc1ccc(Cl)c(Cl)c1 (stereo not given) | – | – | 23.6 | – | –
O=C1OC(c2ccc(F)cc2)=C/C1=C\c1ccc(O)cc1 | – | – | 17 | – | –
CN(C)c1ccc(C(=O)C=Cc2ccc([N+](=O)[O-])cc2)cc1 | – | · | · | · | –
COC(=O)c1ccc(C(=O)Nc2ccc3nc(-c4ccncc4)[nH]c3c2)cc1 | – | – | 15 | – | –
CC(=O)Nc1ccc(NC(=O)c2ccc(Cl)c(S(=O)(=O)N3CCc4ccccc43)c2)cc1 | – | – | 13.1 | – | –
Fc1cccc(NCCc2c[nH]c3ccccc23)n1 | – | – | 15 | – | –
O=C(Nc1cccnc1)c1ccc(COc2ccccc2Br)cc1 | – | – | 36 | – | –
O=C(NN=Cc1ccccn1)c1ccc(Cl)cc1 | · | · | · | – | ·
COc1ccc(/C=C\C(=O)c2c(O)ccc3c(C)cc(=O)oc23)cc1OC | – | – | 14 | – | –
CN(C)S(=O)(=O)c1cc(NC(=O)CSc2nn(-c3ccc(Cl)cc3)c(=S)s2)ccc1Cl | – | – | 16.5 | – | –
COc1cc2c(cc1NC(=O)CSc1nc3cc(Cl)ccc3s1)oc1ccccc12 | – | – | 32 | – | –
